The text below walks through data of BindingDB's records for doi:10.1021/jm701562x (Johannes Gutenberg University, 2008).

Where a name gives a salt, the structure may show the parent alone.

The target of assay [1] is Gamma-aminobutyric acid receptor subunit alpha-2 (Rattus norvegicus, UniProt P23576). The assay is described as follows: Agonist activity at rat recombinant GABAA alpha-2-beta-3-gamma-2 receptor expressed in HEK293 cells assessed as normalization of GABA-induced current by whole cell patch-clamp technique. In a few lines: (§1)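 HEK293 cells transiently co-transfected (calcium phosphate) with rat αi, β3 and γ2S cDNAs plus EGFP marker; recorded 2 days later by whole-cell patch clamp in HEPES saline pH 7.35.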
Sequence of Gamma-aminobutyric acid receptor subunit alpha-2 (P23576 whole entry): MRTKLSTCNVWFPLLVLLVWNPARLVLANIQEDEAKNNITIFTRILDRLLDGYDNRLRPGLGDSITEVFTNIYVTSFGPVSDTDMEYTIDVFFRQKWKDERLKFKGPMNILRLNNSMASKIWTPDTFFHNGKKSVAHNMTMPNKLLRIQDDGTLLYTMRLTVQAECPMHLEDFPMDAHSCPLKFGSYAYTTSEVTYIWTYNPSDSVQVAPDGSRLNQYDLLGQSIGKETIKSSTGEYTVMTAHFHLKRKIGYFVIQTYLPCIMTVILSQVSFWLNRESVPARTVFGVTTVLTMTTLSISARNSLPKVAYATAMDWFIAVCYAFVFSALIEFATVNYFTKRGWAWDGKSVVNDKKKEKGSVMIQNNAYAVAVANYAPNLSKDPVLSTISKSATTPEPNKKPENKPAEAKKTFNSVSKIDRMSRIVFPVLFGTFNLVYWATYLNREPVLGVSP
(In general: The patch-clamp technique gives a direct electrical read-out from membranes.)

Assay [2] addresses Gamma-aminobutyric acid receptor subunit alpha-1 (Rattus norvegicus, UniProt P62813). The experiment in a line: Agonist activity at rat recombinant GABAA alpha-1-beta-3-gamma-2 receptor expressed in HEK293 cells assessed as normalization of GABA-induced current by whole cell patch-clamp technique. Put shortly: as §1

Sequence of Gamma-aminobutyric acid receptor subunit alpha-1 (P62813 whole entry): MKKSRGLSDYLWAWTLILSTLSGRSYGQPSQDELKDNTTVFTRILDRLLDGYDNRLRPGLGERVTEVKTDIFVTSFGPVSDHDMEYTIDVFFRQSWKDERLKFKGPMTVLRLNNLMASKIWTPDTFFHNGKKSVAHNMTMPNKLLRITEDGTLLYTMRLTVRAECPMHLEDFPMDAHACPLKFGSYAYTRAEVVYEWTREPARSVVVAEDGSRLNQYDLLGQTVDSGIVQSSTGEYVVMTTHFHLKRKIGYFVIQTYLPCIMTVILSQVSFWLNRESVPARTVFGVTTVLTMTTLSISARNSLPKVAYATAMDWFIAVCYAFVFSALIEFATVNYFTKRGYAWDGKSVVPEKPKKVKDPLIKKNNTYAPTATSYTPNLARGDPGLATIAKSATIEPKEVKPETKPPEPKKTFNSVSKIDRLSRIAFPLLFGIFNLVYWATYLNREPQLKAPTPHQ

For `NCc1n[nH]c(=O)o1` [5-Aminomethyl-3H-[1,3,4]oxadiazol-2-one Hydrochloride], the EC50 amounted to 182 µM in assay [1] and 280 µM in assay [2].

As usually defined, the EC50 is the concentration at which the effect is half-maximal.
